Test results published in ChEMBL document CHEMBL4665627 (Eur J Med Chem, 2019).
Values after ≈ are worked out from the molar mass of the structure shown. Active and inactive are the calls of the source. The calls are words filed in the database; no cut-off is given here.

Key:
DNA gyrase = DNA gyrase (Escherichia coli, UniProt P0AES4+P0AES6); assay: Inhibition of Escherichia coli DNA gyrase holoenzyme assessed as reduction in pBR322 DNA supercoiling using pBR322 plasmid DNA as substrate incubated for 90 mins in presence of ATP by ethidium bromide staining based agarose gel electrophoresis analysis; format: protein-complex assay
DNA [1] = assay: Competitive binding affinity to Klebsiella pneumoniae DNA assessed as increase in DNA-NR probe absorption intensity at wavelength of 460 nm by UV spectroscopy; format: nucleic-acid assay
Procedure, shortened: (§1)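 Competitive binding with neutral red as spectral probe on K. pneumoniae DNA, monitored by UV-vis absorption spectroscopy.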

Saccharomyces cerevisiae = assay: Inhibition of Saccharomyces cerevisiae CGMCC 2.145 chitin synthase at 300 ug/ml using GlcNAc and UDP-GlcNAc as substrate incubated for 60 mins by microplate reader analysis relative to control; details: dose 300.0 µg/ml
Procedure, shortened: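 Chitin synthase inhibition ratio measured at 300 µg/mL test compound, relative to untreated control.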

Aspergillus fumigatus = assay: Antifungal activity against Aspergillus fumigatus assessed as inhibition of fungal growth after 24 hrs by CLSI protocol based two fold serial dilution method; format: functional
Procedure, shortened: (§2)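 Two-fold serial broth dilution in 96-well plates following CLSI; MIC (mM) taken as the lowest concentration giving complete growth inhibition; MIC values from three independent experiments.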

Candida tropicalis = assay: Antifungal activity against Candida tropicalis assessed as inhibition of fungal growth after 24 hrs by CLSI protocol based two fold serial dilution method; format: functional; procedure, shortened: as §2
[2] = Cytotoxicity against mouse RAW264.7 cells assessed as cell viability at 128 ug/ml after 72 hrs by MTT assay relative to control; format: cell-based; details: at 128 µg/mL, read-out: Activity
Procedure, shortened: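 RAW 264.7 mouse macrophage cells exposed to test compound; viability by colorimetric MTT proliferation assay; standard deviation from three independent experiments.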

Candida albicans [3] = assay: Antifungal activity against Candida albicans assessed as inhibition of fungal growth after 24 hrs by CLSI protocol based two fold serial dilution method; format: functional; procedure, shortened: as §2
Staphylococcus aureus [4] = assay: Antibacterial activity against methicillin-resistant Staphylococcus aureus N315 assessed as inhibition of bacterial growth after 24 hrs by CLSI protocol based two fold serial dilution method; format: functional
Candida albicans [5] = assay: Antifungal activity against Candida albicans ATCC 90023 assessed as inhibition of fungal growth after 24 hrs by CLSI protocol based two fold serial dilution method; format: functional; procedure, shortened: as §2
Klebsiella pneumoniae [6] = assay: Antibacterial activity against Klebsiella pneumoniae assessed as bacterial growth inhibition in presence of cefathiamidine by CLSI protocol based two fold serial dilution method; format: functional; procedure, shortened: as §2
DNA [7] = assay: Competitive binding affinity to Klebsiella pneumoniae DNA assessed as intercalating activity by measuring decrease in DNA-NR probe absorption spectra at wavelength of 530 nm by UV spectroscopy; format: nucleic-acid assay; procedure, shortened: as §1
Escherichia coli [8] = assay: Antibacterial activity against Escherichia coli assessed as inhibition of bacterial growth after 24 hrs by CLSI protocol based two fold serial dilution method; format: functional; procedure, shortened: as §2
Staphylococcus aureus [9] = assay: Antibacterial activity against Staphylococcus aureus ATCC 29213 assessed as inhibition of bacterial growth after 24 hrs by CLSI protocol based two fold serial dilution method; format: functional
Klebsiella pneumoniae [10] = assay: Bactericidal activity against Klebsiella pneumoniae assessed as log reduction in viable bacteria at 4 times MIC incubated for 1 hr followed by plating on agar plate and measured after 24 hrs by time kill assay; format: functional
Procedure, shortened: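 Time-kill kinetics for K. pneumoniae at 4 × MIC.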

Pseudomonas aeruginosa [11] = assay: Antibacterial activity against Pseudomonas aeruginosa ATCC 27853 assessed as inhibition of bacterial growth after 24 hrs by CLSI protocol based two fold serial dilution method; format: functional; procedure, shortened: as §2
Staphylococcus aureus [12] = assay: Synergistic antibacterial activity against methicillin-resistant Staphylococcus aureus assessed as fractional inhibitory concentration index in presence of cefathiamidine by CLSI protocol based two fold serial dilution method; format: functional
Procedure, shortened: (§3)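 Checkerboard-type pairing, with each agent tested alone and combined by CLSI two-fold serial dilution. MICs are from three independent experiments. FIC index = (MIC of A combined/MIC of A alone) + (MIC of B combined/MIC of B alone). An index ≤1 is read as synergistic and 1–2 as additive.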

Klebsiella pneumoniae [13] = assay: Antibacterial activity against Klebsiella pneumoniae assessed as inhibition of bacterial growth after 24 hrs by CLSI protocol based two fold serial dilution method; format: functional; procedure, shortened: as §2
DNA [14] = assay: Binding affinity to Klebsiella pneumoniae DNA assessed as increase in absorption peak of DNA by UV-Vis spectroscopy; format: nucleic-acid assay
Procedure, shortened: (§4)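 DNA isolated from K. pneumoniae held at fixed concentration while test compound is added in stepwise, proportional increments; UV-vis absorption spectra recorded, following the 260 nm DNA band.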

Staphylococcus aureus [15] = assay: Antibacterial activity against Staphylococcus aureus assessed as inhibition of bacterial growth after 24 hrs by CLSI protocol based two fold serial dilution method; format: functional; procedure, shortened: as §2
DNA [16] = assay: Binding affinity to Klebsiella pneumoniae DNA assessed as hyperchromic shift by UV-Vis spectroscopy; format: nucleic-acid assay; procedure, shortened: as §4
DNA [17] = assay: Competitive binding affinity to Klebsiella pneumoniae DNA assessed as increase in DNA intercalation by measuring increase in absorbance at around 260 nm by UV spectroscopy; format: nucleic-acid assay; procedure, shortened: as §1
Escherichia coli [18] = assay: Synergistic antibacterial activity against Escherichia coli assessed as fractional inhibitory concentration index in presence of cefathiamidine by CLSI protocol based two fold serial dilution method; format: functional
DNA [19] = assay: Binding affinity to Klebsiella pneumoniae DNA assessed as red shift in absorption spectra by UV-Vis spectroscopy; format: nucleic-acid assay; procedure, shortened: as §4
Klebsiella pneumoniae [20] = assay: Synergistic antibacterial activity against Klebsiella pneumoniae assessed as fractional inhibitory concentration index in presence of cefathiamidine by CLSI protocol based two fold serial dilution method; format: functional
DNA [21] = assay: Binding affinity to Klebsiella pneumoniae DNA assessed as cleavage of DNA at 50 uM and pH 7.4 and 37 °C incubated for 6 hrs by gel electrophoresis analysis
Staphylococcus aureus [22] = assay: Antibacterial activity against Staphylococcus aureus ATCC 25923 assessed as inhibition of bacterial growth after 24 hrs by CLSI protocol based two fold serial dilution method; format: functional; procedure, shortened: as §2
Staphylococcus aureus [23] = assay: Additive antibacterial activity against Staphylococcus aureus assessed as fractional inhibitory concentration index in presence of cefathiamidine by CLSI protocol based two fold serial dilution method; format: functional
Klebsiella pneumoniae [24] = assay: Induction of membrane permeabilization in Klebsiella pneumoniae at 12 times MIC measured after 1 hr by propidium iodide staining based fluorescence assay; format: functional, organism-based
[25] = Inhibition of Saccharomyces cerevisiae CGMCC 2.145 chitin synthase using GlcNAc and UDP-GlcNAc as substrate incubated for 60 mins by microplate reader analysis
Procedure, shortened: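 Chitin synthase IC50 determined from concentration–inhibition curves.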

Enterococcus faecalis = assay: Antibacterial activity against Enterococcus faecalis assessed as inhibition of bacterial growth after 24 hrs by CLSI protocol based two fold serial dilution method; format: functional; procedure, shortened: as §2
Pseudomonas aeruginosa [26] = assay: Antibacterial activity against Pseudomonas aeruginosa assessed as inhibition of bacterial growth after 24 hrs by CLSI protocol based two fold serial dilution method; format: functional; procedure, shortened: as §2
Staphylococcus aureus [27] = assay: Antibacterial activity against methicillin-resistant Staphylococcus aureus assessed as bacterial growth inhibition in presence of cefathiamidine by CLSI protocol based two fold serial dilution method; format: functional; procedure, shortened: as §3
Klebsiella pneumoniae [28] = assay: Antibacterial activity against Klebsiella pneumoniae measured every 24 hrs after 10 passages by serial dilution method; format: functional, organism-based
Acinetobacter baumannii = assay: Antibacterial activity against Acinetobacter baumannii assessed as inhibition of bacterial growth after 24 hrs by CLSI protocol based two fold serial dilution method; format: functional; procedure, shortened: as §2
Klebsiella pneumoniae [29] = assay: Potentiation of cefathiamidine-induced antibacterial activity against Klebsiella pneumoniae assessed as fold reduction in cefathiamidine MIC by CLSI protocol based two fold serial dilution method; format: functional
Candida parapsilosis = assay: Antifungal activity against Candida parapsilosis ATCC 22019 assessed as inhibition of fungal growth after 24 hrs by CLSI protocol based two fold serial dilution method; format: functional; details: Lodderomyces parapsilosis; procedure, shortened: as §2
Escherichia coli [30] = assay: Antibacterial activity against Escherichia coli assessed as bacterial growth inhibition in presence of cefathiamidine by CLSI protocol based two fold serial dilution method; format: functional; procedure, shortened: as §2
Escherichia coli [31] = assay: Antibacterial activity against Escherichia coli ATCC 25922 assessed as inhibition of bacterial growth after 24 hrs by CLSI protocol based two fold serial dilution method; format: functional; procedure, shortened: as §2
Staphylococcus aureus [32] = assay: Antibacterial activity against Staphylococcus aureus assessed as bacterial growth inhibition in presence of cefathiamidine by CLSI protocol based two fold serial dilution method; format: functional; procedure, shortened: as §2
DNA [33] = assay: Binding affinity to Klebsiella pneumoniae DNA assessed as intercalating activity by measuring intrinsic binding constant by UV-Vis spectroscopy; format: nucleic-acid assay; procedure, shortened: as §4

SMILES: CCn1cc(-c2csc(N)n2)c(=O)c2cc(F)c(N3CCN(CC#N)CC3)cc21
- IC50 (DNA gyrase): 16.7 µM
- Activity (DNA [1]): Active
- inhibition (Saccharomyces cerevisiae): 64.6%
- MIC (Aspergillus fumigatus): 19 µM (≈ 7.84 µg/mL)
- MIC (Candida tropicalis): 39 µM (≈ 16.1 µg/mL)
- viability at 72 h, 128 ug/ml [2]: 80.2%
- MIC (Candida albicans [3]): 10 µM (≈ 4.12 µg/mL)
- MIC (Staphylococcus aureus [4]): 19 µM (≈ 7.84 µg/mL)
- MIC (Candida albicans [5]): 10 µM (≈ 4.12 µg/mL)
- MIC (Klebsiella pneumoniae [6]): 1 µM
- Activity (DNA [7]): Active
- MIC (Escherichia coli [8]): 39 µM (≈ 16.1 µg/mL)
- MIC (Staphylococcus aureus [9]): 10 µM (≈ 4.12 µg/mL)
- Activity (Klebsiella pneumoniae [10]): >2.5 log10CFU/ml
- MIC (Pseudomonas aeruginosa [11]): 19 µM (≈ 7.84 µg/mL)
- fractional inhibitory concentration index (FICI) (Staphylococcus aureus [12]): 0.61
- MIC (Klebsiella pneumoniae [13]): 5 µM (≈ 2.06 µg/mL)
- Activity (DNA [14]): Active
- MIC (Staphylococcus aureus [15]): 10 µM (≈ 4.12 µg/mL)
- Activity (DNA [16]): Active
- Activity (DNA [17]): Active
- fractional inhibitory concentration index (FICI) (Escherichia coli [18]): 0.73
- Activity (DNA [19]): Active
- fractional inhibitory concentration index (FICI) (Klebsiella pneumoniae [20]): 0.7
- Activity (DNA [21]): inactive
- MIC (Staphylococcus aureus [22]): 10 µM (≈ 4.12 µg/mL)
- fractional inhibitory concentration index (FICI) (Staphylococcus aureus [23]): 1.12
- Activity (Klebsiella pneumoniae [24]): Active
- IC50 [25]: 180 µM
- MIC (Enterococcus faecalis): 19 µM (≈ 7.84 µg/mL)
- MIC (Pseudomonas aeruginosa [26]): 19 µM (≈ 7.84 µg/mL)
- MIC (Staphylococcus aureus [27]): 2 µM
- Activity (Klebsiella pneumoniae [28]): Active
- MIC (Acinetobacter baumannii): 19 µM (≈ 7.84 µg/mL)
- fold change (FC) (Klebsiella pneumoniae [29]): 2
- MIC (Candida parapsilosis): 19 µM (≈ 7.84 µg/mL)
- MIC (Escherichia coli [30]): 10 µM
- MIC (Escherichia coli [31]): 10 µM (≈ 4.12 µg/mL)
- MIC (Staphylococcus aureus [32]): 10 µM
- K (DNA [33]): 1.43 10^4L/mol
